Compound activity as filed in PubChem.
NR3A LBD binder – binders of NR3A ligand-binding domain, primary screen, biophysical, differential scanning fluorimetry, uHTS; NR3A LBD differential scanning fluorimetry, Tm shift; 0% = protein alone, 100% = glycine-bound protein; Glutamate receptor ionotropic, NMDA 3A (GRIN3A) ligand-binding domain; actives 2.5% (n = 340,000); Tm shift relative to glycine control, % at 25 µM; AID 1259313, 2017;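 active = melting temperature shift of at least 10% of the positive control shift, at one fixed dose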
ADAM17 inh – ADAM17 inhibitors, primary screen, biochemical, QFRET; recombinant ADAM17, EDANS/DABCYL FRET peptide cleavage; inhibition, % at 6.95 µM; actives 0.83% (n = 370,000);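 active = inhibition above the mean of compounds lying between control limits plus 3 SD, set per campaign, cut at about 8.5% in these data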
MT1-MMP act inh – blockers of MT1-MMP proenzyme processing, primary screen, HT1080 RFP-PRO-GFP cells, GFP/RFP fluorescence; Matrix metalloproteinase-14 (Homo sapiens), P50281; GFP/RFP ratio fluorescence, overnight; percent of plate control window, DMSO zero; GFP/RFP ratio change, % at 20 µM; actives 0.061% (n = 360,000); AID 651647, 2012;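 active = GFP/RFP ratio change of at least 30% with cell ATP level not reduced by more than half and red fluorescence within 50% of control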
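Test system: HT1080 RFP-PRO-GFP cells; Benchmarks: DMSO and RFP-L50D-GFP cell wells; Timing: cells overnight before dosing, compound overnight, 37 °C, 5% CO2; Compound: one 20 µM compound dose with 1% DMSO; Read-out: GFP/RFP fluorescence ratio.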
SKN-1 block – suppressors of acrylamide-induced Pgst-4::GFP reporter in worms, primary screen, SKN-1 inhibitor project, whole organism, uHTS, GFP/RFP fluorescence ratio, strain VP596; C. elegans VP596 Pgst-4::GFP/RFP ratio, 24 h; inhibition, % at 21.8 µM; actives 0.49% (n = 360,000);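 active = interference check ratio from 0.5 to 1.5 plus GFP to RFP signal ratio inhibition reaching or exceeding a fixed threshold, cut at about 30% in these data, passing the limit was not always enough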
MPTP block – mitochondrial permeability transition pore inhibitors, primary screen, biochemical, isolated mouse mitochondria, absorbance; Ca2+ swelling absorbance, 30 min; inhibition, % at 10 µM; actives 1.4% (n = 360,000);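 active = inhibition of 50% or more, scaled per plate between neutral and stimulator controls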
ADAM10 inh – human ADAM10 inhibitors, primary screen, biochemical, QFRET, HTS | actives 0.62% (n = 370,000) | Disintegrin and metalloproteinase domain-containing protein 10 (Homo sapiens), O14672 | AID 720582, 2013 | inhibition, % at 7 µM | recombinant ADAM10, EDANS/DABCYL FRET peptide cleavage, 3 h;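 active = inhibition above a per-campaign cutoff equal to the mean of compounds falling between control-based bounds plus 3 SD, cut at about 20% in these data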
Target sequence (O14672 214-748 limits assumed): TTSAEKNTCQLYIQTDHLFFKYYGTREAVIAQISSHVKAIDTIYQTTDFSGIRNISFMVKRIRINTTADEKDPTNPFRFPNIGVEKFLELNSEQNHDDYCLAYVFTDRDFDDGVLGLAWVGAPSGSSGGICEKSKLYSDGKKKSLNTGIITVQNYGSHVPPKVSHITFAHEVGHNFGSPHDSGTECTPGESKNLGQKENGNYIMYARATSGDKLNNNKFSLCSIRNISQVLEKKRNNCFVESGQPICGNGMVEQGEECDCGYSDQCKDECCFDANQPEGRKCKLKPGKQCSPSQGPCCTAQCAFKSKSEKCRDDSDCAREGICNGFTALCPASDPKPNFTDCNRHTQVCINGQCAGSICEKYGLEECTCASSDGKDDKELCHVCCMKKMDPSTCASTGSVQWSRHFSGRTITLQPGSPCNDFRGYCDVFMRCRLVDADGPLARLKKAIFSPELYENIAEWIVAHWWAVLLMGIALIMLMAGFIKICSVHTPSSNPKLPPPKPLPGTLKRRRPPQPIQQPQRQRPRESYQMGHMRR
MPTP counter – fluorescence retest of MPTP screen hits in isolated mitochondria, single concentration | shares compounds with MPTP block | membrane potential, Rhodamine 123 fluorescence | inhibition, % at 10 µM | actives 78% (n = 5,000) | AID 624504, 2012; in the data active = inhibition above about 22%
MPTP swell DR – mitochondrial permeability transition pore inhibitors, dose response, biochemical, absorbance, uHTS hits. isolated mitochondria swelling. shares compounds with MPTP block. IC50, µM. actives 58% (n = 780). AID 651561, 2012; in the data active = IC50 below about 20 µM
MPTP counter DR – fluorescent counter-screen in isolated mitochondria, dose response, counter-screen for MPTP inhibitor project, biochemical, fluorescence, uHTS hits | shares compounds with MPTP block | actives 49% (n = 780) | isolated mitochondria counterscreen, fluorescence read-out | AID 651564, 2012 | IC50, µM; in the data active = IC50 below about 80 µM
Numbers stand for hits; n = inactive; x = no result shown. Most compounds without a hit are left out; they make up all but 4.7% or so of the library.

SMILES	NR3A LBD binder	ADAM17 inh	MT1-MMP act inh	SKN-1 block	MPTP block	ADAM10 inh	MPTP counter	others
O=C(Nc1cccc(C(F)(F)F)c1)c1cc2c(=O)c3ccccc3oc2nc1C(F)(F)F	n	n	n	n	75	n	53
COC(=O)[C@]12CCCCC=C1N(Cc1ccccc1)C(=O)[C@H](CC(=O)NCC1CCCCC1)C2	x	n	n	n	n	n	x
COc1cc(NC(=O)CCN2C(=O)NC3(CCCC3)C2=O)c(OC)cc1Cl	n	n	n	n	n	n	x
COc1ccc(/C=N/NC(=O)c2cc(-c3ccccc3)nc3ccccc23)cc1O	n	n	n	n	n	n	x
O=C(CNC(=O)c1cccs1)Nc1cccc(S(=O)(=O)N2CCOCC2)c1	n	n	n	n	n	n	x
O=C(CSc1ccc([N+](=O)[O-])cc1)Nc1cccc(S(=O)(=O)Nc2ccccc2F)c1	24	n	n	n	87	n	68
CCC(C)NS(=O)(=O)c1ccc(S(=O)(=O)N2CC=C(c3ccc(F)cc3)CC2)cc1 (configuration not stated)	n	n	n	n	66	n	56
O=C(c1ccc(N2CCCC2=O)cc1)N1CCN(c2ccccc2)CC1	n	n	n	n	n	n	x
CCOc1ccc(OCc2ccc(C(=O)Nc3cccnc3)cc2)cc1	n	n	n	n	n	n	x
CCCCCCCCn1c2c(c(=N)c3ccccc31)CCC2	n	n	n	n	n	n	x
Cc1ccccc1OCc1nc2c3c(ncn2n1)-c1ccccc1CC31CCCC1	n	n	n	n	69	n	n	MPTP swell DR=13;MPTP counter DR=n
C/C(=N\NS(=O)(=O)c1ccc(C)c([N+](=O)[O-])c1)c1ccc2c(c1)OCO2	n	n	n	n	n	n	x
Cc1ccc(C)c(NC(=O)c2ccccc2NS(=O)(=O)c2cc([N+](=O)[O-])ccc2C)c1	17	n	n	n	92	n	58
CCN1CCC(CNCc2cn(-c3ccc(OC)cc3)nc2-c2ccccc2Cl)C1 (configuration not stated)	n	n	n	n	83.6	n	n	MPTP swell DR=9.05;MPTP counter DR=n
COc1cc(NC(=O)Nc2cccc([N+](=O)[O-])c2)cc(OC)c1	29	n	n	n	98	n	89
CCc1cc(=O)oc2cc(C)cc(OC(C)C(=O)NC3CC(C)(C)NC(C)(C)C3)c12 (configuration not stated)	n	n	n	n	n	n	x
Cc1nc(N2CCCCC2)c2c(C)c(C(=O)Nc3cccc(C(F)(F)F)c3)sc2n1	n	n	n	n	84	n	49
CN1CCN(C(c2ccc(Cl)cc2)c2cc(Cl)c3cccnc3c2O)CC1 (configuration not stated)	34	n	n	n	75	n	n
Cc1cccc(NCC(=O)N/N=C\c2ccccn2)c1	n	n	n	n	n	n	x
CCOc1ccc(NC(=O)Nc2cc(OCC(F)(F)F)cc(OCC(F)(F)F)c2)cc1	n	n	n	n	80	n	71
CCOc1ccccc1N1CCN(C(=O)c2ccc(S(=O)(=O)Nc3ccccc3)cc2)CC1	n	n	n	n	n	n	x
CC[C@H](C)Cc1cn([C@@H](CCCCN)C(=O)NCCCCCCCCCCC(=O)N2CCNCC2)nn1	n	n	n	n	89	n	n
CCN(CC)S(=O)(=O)c1cccc(NC(=O)CNc2cccc(S(=O)(=O)N3CCCC3)c2)c1	n	n	n	n	89.9	n	101.1
Fc1ccc(/C=C\c2nccc3c2[nH]c2ccccc23)cc1	13	n	n	n	87	n	80
O=C(/C=C/Nc1ccccc1O)c1ccco1	n	n	n	n	n	n	x
SMILES	NR3A LBD binder	ADAM17 inh	MT1-MMP act inh	SKN-1 block	MPTP block	ADAM10 inh	MPTP counter	others
O=C(Nc1ccc(F)cc1)Nc1cc(OCC(F)(F)F)cc(OCC(F)(F)F)c1	27	n	n	n	97	n	70
CC(C)S(=O)(=O)c1csc(NC(=O)Nc2cccc([N+](=O)[O-])c2)c1Cl	29	n	n	n	84	n	69
O=S(=O)(c1ccc(-c2csc(Nc3ccc(F)cc3)n2)cc1)N1CCCC1	24	n	n	n	84	n	69
COc1ccc(C(=O)c2c(C)oc3ccc(O)cc23)cc1	n	n	n	n	n	n	x
Cc1oc(-c2cccc(Cl)c2)nc1CN1CCCC(C(=O)NCc2ccco2)C1 (configuration not stated)	n	n	n	n	n	n	x
O=C(COC(=O)Cc1ccc(Br)cc1)NCc1ccc2c(c1)OCO2	n	n	n	n	n	n	x
CCC(=O)c1ccccc1OCCCN1C(=O)NC(C)(C)C1=O	n	n	n	n	n	n	x
CCCC(=O)Nc1cccc(NC(=O)Cc2ccc(Cl)cc2)c1	x	n	n	n	n	n	x
CCCCNC(=S)Nc1ccc(C(F)(F)F)cc1	n	n	n	n	102	n	82
c1ccc(CN2CCC(CNc3ncnc4ccccc34)C2)cc1 (configuration not stated)	n	n	n	n	n	n	x
O=C(CSc1ncnc2c1cnn2-c1ccccc1)Nc1ccc2c(c1)OCO2	n	n	n	n	67	n	n	MPTP swell DR=5.2;MPTP counter DR=6.4
COCCn1c(SCC(=O)NC(=O)NCc2ccccc2)nc2ccccc2c1=O	n	n	n	n	n	n	x
O=C(c1cnn2c(C(F)(F)F)cc(-c3ccc4c(c3)OCO4)nc12)N1CCCCC1	n	n	n	n	n	n	x
CCC(C)NC(=O)c1oc2ccc(S(=O)(=O)N3CCC4(CC3)OCCO4)cc2c1C (configuration not stated)	n	n	n	n	n	n	x
CN1CCN(C2=Cc3cc(Cl)ccc3Sc3cc(F)ccc32)CC1	n	n	n	n	91	n	n
CCCCCCCCCCn1c2c(c(=N)c3c1CCC3)CCC2	n	n	n	n	85	n	99
COc1ccccc1NS(=O)(=O)c1cc(NC(=O)Nc2ccc(Cl)cc2Cl)ccc1N1CCCCC1	12.5	n	n	n	n	n	x
